High-throughput results as filed in PubChem.
Insulin prom act = activators of insulin promoter-driven GFP, primary screen, imaging, TRM-6 cells, eGFP reporter, cell count; plate-scaled: unstimulated 0, stimulated control 100; activation, % at 2 µM; actives 0.81% (n = 130,000);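 active means activation at 2 µM above a set limit, confirmed on inspection of the cell images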;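 further: share of cells whose green reporter signal exceeds an intensity cutoff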
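Test system: human fetal islet-derived TRM-6 cells with tamoxifen-inducible insulin promoter–eGFP reporter; schedule: overnight tamoxifen, then two-day compound incubation at 37 °C; measured by: high-content imaging of fixed cells with Hoechst nuclear stain; evaluation: percent cells above green-intensity threshold, converted to percent activation versus plate controls; control set: stimulated and unstimulated wells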
Active calls of the source: *. This excerpt belongs to a sample that is enriched for hits.

SMILES	Insulin prom act
O=C(COC(=O)c1ccc(Sc2ccccc2)c([N+](=O)[O-])c1)NC1CCS(=O)(=O)C1 (stereo unspecified)	6.7
COc1ccc(OC)c(C2C3CN(C(C)C)CC=C3C(C#N)=C(N)C2(C#N)C#N)c1 (stereo unspecified)	478.6*
C=CCn1c(CNC(=O)c2ccco2)nnc1SCC(=O)c1ccccc1	255.0*
O=c1c([N+](=O)[O-])cccn1Cc1cccc(Cl)c1	0.0
COc1ccc(/C=N/NS(=O)(=O)c2ccccc2)cc1OS(=O)(=O)c1ccc(C)cc1	-6.7
O=C(NCCCn1ccnc1)c1cccc(S(=O)(=O)Nc2ccccc2F)c1	-9.1
O=C(OCC(=O)c1c[nH]c2ccccc12)c1cc(Br)ccc1O	-2.9
COc1ccc([N+](=O)[O-])cc1NC(=O)CC(c1ccccc1)c1ccccc1	192.9
CCC(=O)NCCc1nc2cc(NC(=O)c3ccc(OC)cc3)ccc2n1C	107.7
CCN1CC=C2C(C#N)=C(N)C(C#N)(C#N)[C@H](c3cccc(OC)c3OC)[C@H]2C1	614.3*
COc1ccc(S(=O)(=O)N2CCC(C(=O)Nc3ccc(F)cc3)CC2)c2cccnc12	0.0
COc1ccc(C(=O)n2nc(C)cc2Nc2ccccc2)cc1	6.5
Brc1cc2c(cc1/C=N/Nc1nc(N3CCCCC3)nc(N3CCCCC3)n1)OCO2	0.0
Cc1cccc(-c2nc(CN3CCCC(C(=O)NC4CCC(C)CC4)C3)c(C)o2)c1 (stereo unspecified)	135.7*
CCCNC(=O)CC1Sc2ccccc2NC1=O (stereo unspecified)	111.1
Cc1ccccc1C(=O)O/N=C(\N)c1ccncc1	508.3*
O=C(CSc1ncn[nH]1)NCCC(c1ccccc1)c1ccccc1	85.3*
O=C(NCC(c1cccnc1)N1CCN(c2ccc(F)cc2)CC1)c1cccc(Cl)c1 (stereo unspecified)	7.1
CCOC(=O)N1CC=C2C(C#N)=C(N)C(C#N)(C#N)[C@H](c3ccccc3OCC)[C@H]2C1	-9.1
CCN1CCCc2cc(CN(CCN3CCOCC3)C(=S)Nc3ccc(OC)c(OC)c3)ccc21	425.0*
CCc1cccc(NC(=O)CCSCCC(=O)Nc2cccc(CC)c2)c1	89.7*
CCOC(=O)c1cc(C)n(CCc2ccccc2)c1C	-2.6
COc1ccc(OC)c(NC(=O)CSc2nnc(CNC(=O)COc3ccc(Cl)cc3)o2)c1	128.6*
CCOc1ccc2nc(SCC(=O)NCc3ccc4c(c3)OCO4)[nH]c2c1	0.0
COC(=O)c1cn(CC(=O)N2CCCCCC2)c2ccccc12	381.1
SMILES	Insulin prom act
CN1CCN(S(=O)(=O)c2ccc(N(C)CC(=O)Nc3ccc(F)cc3)nc2)CC1	-20.0
O=C(NC1CCCc2ccccc21)C1CCN(S(=O)(=O)c2ccccc2F)CC1 (stereo unspecified)	0.0
CSc1ccc(CNc2ccc(C)c(C)c2)cc1	0.0
CCCc1nc2sc3c(SCC(=O)NCc4ccco4)ncnc3c2c2c1CCC2	3.7
O=C(N/N=C/c1cccs1)c1cc(-c2cccc3ccccc23)n[nH]1	-2.9
Cc1ccc(Oc2ncccc2COC(=O)Nc2ccccc2C)cc1	369.2*
CCN1/C(=C/C=C/C=C/c2sc3ccccc3[n+]2CC)Sc2ccccc21	354.5*
CNc1nc(C(=O)O)nc(N2CCOCC2)n1	272.2
CCOC(=O)c1cc2sc(C)cc2n1CC(=O)N(CC)CC	8.1
Fc1ccc(-c2nc3nc4ccccc4nc3n2Cc2ccco2)cc1	-7.7
Cc1cc(C)n(-c2cc(C)c(C)cc2Br)n1	131.8*
OC(CN1CCN(c2ccccn2)CC1)Cn1c2ccccc2c2ccccc21 (stereo unspecified)	-6.9
O=C(NCc1cccnc1)c1nc(-c2ccc(C(F)(F)F)cc2)no1	300.0*
Cc1nc2c(c3c1[nH]c1ccccc13)C(O)CC(C)(C)C2 (stereo unspecified)	-100.0
Cc1cc(C(C)(C)C)oc1C(=O)NCCCNC(=O)c1oc(C(C)(C)C)cc1C	-9.5
CSC(=NNC(=O)c1ccc(O)cc1)SC	5.1
C=CCN=C1NN=C(c2ccc3c(c2)OCCO3)CS1	9.5
Cc1ccc(-c2nnc(N3CCOCC3)c3ccccc23)cc1S(=O)(=O)NCC1CCCO1 (stereo unspecified)	0.0
Cc1nn(CC(O)Cn2cnc3c2c(=O)n(C)c(=O)n3C)c(C)c1Br (stereo unspecified)	-24.4
N#CC1=C(N)OC2=C(C(=O)CCC2)C1c1ccc(OC(=O)N2CCOCC2)cc1 (stereo unspecified)	0.0
Cc1nn(-c2ccccc2)c(Cl)c1CN(C(=O)CCl)c1ccc(Cl)cc1	-100.0
O=C(CSc1nncs1)Nc1cc(-c2ccccc2)nn1-c1ccccc1	-2.6
Nc1ccccc1C(=O)N/N=C1\C2CN3CCN(C2)CC1(c1ccccc1)C3	-6.9
CCc1cccc2cc3c(N)c(C(=O)Nc4ccc(S(=O)(=O)N5CCCC5)cc4)sc3nc12	203.0*
CCCCN1C(=O)C2Cc3c([nH]c4ccccc34)CN2C1=S (stereo unspecified)	186.5
SMILES	Insulin prom act
CCOc1ccccc1C(=O)Nc1cnn(Cc2ccc(F)cc2)c1	7.4
Cc1nnc(NC(=O)c2cccc(NC(=O)C(C)C)c2)s1	-5.4
Clc1ccc(OCCCn2cncn2)cc1Cl	-7.1
CC1Cc2nc(SCC(=O)OCc3ccccc3)n(C)c(=O)c2S1 (stereo unspecified)	-71.4
CC(C)CCNC(=S)Nc1ccc(F)cc1	-9.1
N/C(=N/O)C(c1ccccc1)c1ccccc1	-8.3
Cc1noc(C)c1C(=O)OCC(=O)Nc1ccccc1Oc1ccccc1	3.8
CCOC(=O)c1sc2nc(SCC(=O)N(CC)CC)n(CCCN3CCCC3=O)c(=O)c2c1C	114.3
COC(=O)c1ccccc1N1C(=O)C2C(C1=O)C1C=CC2C12CC2 (stereo unspecified)	163.6*
O=C(CN1C(=O)S/C(=C/c2ccc(N3CCOCC3)cc2)C1=O)N1CCOCC1	-6.5
CC1CCN(c2ccccc2NC(=S)NC(=O)c2ccco2)CC1	230.0*
CCOC(=O)N1CCC(NC(=O)c2cc(C(=O)Nc3ccc(S(=O)(=O)N4CCOCC4)cc3)ccc2CO)CC1	5.9
COC(=O)CCC(=O)Nc1cccc(Cl)c1	0.0
Cc1ccc(C2C(C#N)=C(N)Oc3n[nH]c(-c4cccs4)c32)s1 (stereo unspecified)	9.1
Cn1c(N)c(C(=O)COC(=O)CCC(=O)c2ccc(F)cc2)c(=O)n(C)c1=O	-8.3
CCC(C)c1ccc(O)c(NC(=O)c2cncc(Br)c2)c1 (stereo unspecified)	327.8
CCCc1ccccc1OCCNC(=O)c1cc(=O)n(C)c(=O)n1C	-8.3
CCC(=O)Nc1cccc(C(=O)OCc2cccc([N+](=O)[O-])c2)c1	5.9
CCOc1ccc(N(CC(=O)Nc2ccccc2C(=O)NCc2ccco2)S(C)(=O)=O)cc1	-3.3
Cc1c(OCc2ccccc2)c(=O)ccn1Cc1ccc(F)cc1	2.4
CCOC(=O)c1ccccc1NC(=O)c1ccc(N(C)S(C)(=O)=O)cc1	388.2
O=S(=O)(c1ccc(Nc2ccc3c(c2)OCO3)nc1)N1CCOCC1	-71.4
CCOc1cc(C)nc(NCCc2ccc(OC)c(OC)c2)n1	-5.7
Cc1ccc(Nc2c(F)c(F)c(F)c(F)c2C(=O)O)cc1	0.0
CCCCC(C(=O)NC1CCCC1)N(Cc1ccco1)C(=O)Cn1nnc(-c2ccc(F)cc2)n1 (stereo unspecified)	0.0
O=C(O)c1ccc(NC(=O)C2(c3ccccc3)CCOCC2)cc1	493.8*
